“Also recorded” adds a separate entry of the source. Read-outs that look alike come from different tables or passages of the source. Values belong to the compound of their own block, whether it stands above or below them.
Columns and labels:
[1] = system: mouse brain membrane SH enzymes; assay type: biochemical; conditions: FP-Rh; for Off-targets (10 μM): 10 μM compound; for Off-targets (1 μM): 1 μM compound
In short: (§1)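 Mouse brain membrane fraction was prepared by Dounce homogenisation in PBS pH 7.5, a 1,400 × g spin, then a 100,000 × g pellet (45 min). Membranes at 1 mg/mL were preincubated with test compound for 30 min at 37 °C, then labelled with FP-rhodamine (1 μM final, 30 min, 37 °C). Samples were quenched in SDS-PAGE loading buffer, run on 10% SDS-PAGE and scanned for in-gel fluorescence.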

[2] = biological target: T1, ABHD6 (Mus musculus, UniProt Q8R2Y0); conditions: negligible cross-reactivity with FAAH; cited from earlier work
T1 sequence (Q8R2Y0 1-336): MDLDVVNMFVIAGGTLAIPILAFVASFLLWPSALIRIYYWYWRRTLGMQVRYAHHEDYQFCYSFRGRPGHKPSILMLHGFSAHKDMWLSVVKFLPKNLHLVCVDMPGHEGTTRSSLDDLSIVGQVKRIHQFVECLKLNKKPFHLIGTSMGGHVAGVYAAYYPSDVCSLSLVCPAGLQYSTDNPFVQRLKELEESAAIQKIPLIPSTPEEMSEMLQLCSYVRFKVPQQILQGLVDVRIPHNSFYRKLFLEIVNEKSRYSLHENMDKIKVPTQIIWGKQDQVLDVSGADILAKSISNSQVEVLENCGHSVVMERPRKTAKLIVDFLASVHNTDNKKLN

[3] = biological target: T2, mouse brain membrane SH enzymes (Mus musculus, UniProt O08914); assay type: biochemical; conditions: competitive ABPP, FP-Rh
T2 sequence (O08914 1-579): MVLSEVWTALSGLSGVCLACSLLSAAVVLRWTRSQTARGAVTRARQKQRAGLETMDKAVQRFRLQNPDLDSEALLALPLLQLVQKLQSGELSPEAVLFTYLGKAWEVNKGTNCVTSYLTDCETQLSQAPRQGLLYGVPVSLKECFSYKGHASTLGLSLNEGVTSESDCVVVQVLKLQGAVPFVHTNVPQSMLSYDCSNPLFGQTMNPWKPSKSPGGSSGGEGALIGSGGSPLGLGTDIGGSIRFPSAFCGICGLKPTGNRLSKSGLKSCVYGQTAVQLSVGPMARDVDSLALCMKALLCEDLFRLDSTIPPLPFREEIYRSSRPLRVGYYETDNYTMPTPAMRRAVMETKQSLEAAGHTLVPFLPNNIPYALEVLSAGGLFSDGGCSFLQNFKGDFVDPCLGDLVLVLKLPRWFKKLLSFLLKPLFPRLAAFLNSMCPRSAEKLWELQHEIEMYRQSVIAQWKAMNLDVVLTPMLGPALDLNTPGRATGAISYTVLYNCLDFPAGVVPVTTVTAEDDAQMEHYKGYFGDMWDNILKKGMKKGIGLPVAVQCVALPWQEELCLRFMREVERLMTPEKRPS
In short: as §1

[4] = biological target: T3, Neuro2A membrane proteome (Mus musculus, UniProt Q8R2Y0); assay: click chemistry-ABPP of Neuro2A cells treated in situ with compound 2; assay type: cell-based; conditions: Neuro2A cells 1 hr, click with azide-Rh
T3 sequence (Q8R2Y0 1-336): T1 sequence (Q8R2Y0 1-336)

[5] = system: Neuro2A membrane proteome; assay: as above; assay type: cell-based, mouse; conditions: Neuro2A cells 1 hr, click with azide-Rh
[6] = biological target: T4, endogenous ABHD6 (Mus musculus, UniProt Q8R2Y0); assay: gel-based competitive ABPP; assay type: biochemical; conditions: versus compound 1
T4 sequence (Q8R2Y0 1-336): T1 sequence (Q8R2Y0 1-336)

[7] = biological target: T1, ABHD6; assay: in situ ABHD6 inhibition in Neuro2A cells, gel-based competitive ABPP; assay type: cell-based; conditions: for potency and selectivity in cells: abstract statement; for fold more potent in situ compared to compound 1: versus compound 1
[8] = system: other SHs detected in Neuro2A cells; assay: ABPP-SILAC of Neuro2A cells treated in situ: other serine hydrolases; assay type: cell-based, mouse; conditions: 3 nM, 4 hr
In short: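 Neuro2A cells were grown 10 passages in light or heavy (13C/15N Arg and Lys) SILAC DMEM with 10% dialyzed FCS and 2 mM L-glutamine. Heavy cells received test compound and light cells DMSO (4 hr, 37 °C). Soluble and membrane proteomes (2.0 mg/mL) were labeled with 10 μM FP-biotin (2 hr, 25 °C), mixed 1:1, avidin-enriched, trypsin-digested on bead (12 hr, 37 °C) and analysed by LC-MS/MS. Heavy/light ratios were taken from ≥3 unique peptides per enzyme.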

[9] = biological target: T1, ABHD6; assay: in vivo ABHD6 inhibition in mouse liver, gel-based competitive ABPP; conditions: 4 hr; for liver ABHD6 inhibition at 1 mg kg^-1: i.p., 1 mg kg^-1, HT-01 gels
[10] = biological target: T1, ABHD6; assay: in vivo ABHD6 inhibition in mouse brain, gel-based competitive ABPP; conditions: for brain ABHD6 inhibition: 1 mg kg^-1 (20: all doses tested, 0.1-1 mg kg^-1)
[11] = biological target: T5, other brain and liver SHs (CES1, FAAH) (Mus musculus, UniProt O08914); assay type: in vivo; conditions: for lowest oral dose with cross-reactivity with FAAH in the brain: oral gavage
T5 sequence (O08914 1-579): T2 sequence (O08914 1-579)
In short: (§2)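 Mice were dosed i.p. in 18:1:1 saline/ethanol/PEG40 (10 μL g-1) or by oral gavage in PEG300 (4 μL g-1). After 4 hr they were anaesthetised with isoflurane and killed by cervical dislocation. Brain and liver were Dounce-homogenised in PBS pH 7.5, and membrane fractions (100,000 × g pellet) were labelled with FP-rhodamine or HT-01 (1 μM, 30 min, 37 °C). Readout was SDS-PAGE with in-gel fluorescence.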

[12] = system: other brain and liver SHs (CES1, FAAH); assay type: in vivo; conditions: mouse, i.p., 4 hr, FP-Rh gels
In short: as §2

[13] = Table 1, mouse brain membrane proteome

Structure (SMILES): COc1ccc(-c2ccc(-c3cn(C(=O)N4CCCCC4c4ccccc4)nn3)cc2)cc1 (centres unmarked) [Compound 1]
Off-targets (10 μM) [1, 13]: FAAH
concentration that completely inactivates ABHD6 in living cells [2]: 25 nM

Structure (SMILES): C#CCOCCCc1ccc(C2CCCCN2C(=O)n2cc(-c3ccc(-c4ccc(OC)cc4)cc3)nn2)cc1 (centres unmarked) [Compound 2]
concentrations cross-reactive with FAAH in mouse brain proteome [3]: 0.4 to 10 µM
lowest concentration at which the ∼35 kDa target (ABHD6) was detected [4]: 10 nM
concentrations with limited cross-reactivity (60 kDa protein, likely FAAH) [5]: 80 to 600 nM

Structure (SMILES): COc1ccccc1-c1ccc(-c2cn(C(=O)N3CCCCC3Cc3ccccc3)nn2)cc1 (centres unmarked) [Compound 3]
Off-targets (10 μM) [1, 13]: MGLL

Structure (SMILES): O=C(N1CCCCC1Cc1ccccc1)n1cc(-c2ccc(-c3cccc(CO)c3)cc2)nn1 (centres unmarked) [Compound 4]
Off-targets (10 μM) [1, 13]: none

Structure (SMILES): O=C(c1ccc(-c2ccc(-c3cn(C(=O)N4CCCCC4Cc4ccccc4)nn3)cc2)cc1)N1CCCCC1 (centres unmarked) [Compound 5]
Off-targets (10 μM) [1, 13]: none

Structure (SMILES): COc1ccccc1-c1ccc(-c2cn(C(=O)N3CCCCC3c3ccccc3)nn2)cc1 (centres unmarked) [Compound 6]
Off-targets (10 μM) [1, 13]: FAAH, MGLL

Structure (SMILES): O=C(N1CCCCC1c1ccccc1)n1cc(-c2ccc(-c3ccccc3CO)cc2)nn1 (centres unmarked) [Compound 8]
Off-targets (1 μM) ([1]; mouse brain SHs): none
Off-targets (10 μM) ([1]; Table 2, mouse brain SHs): FAAH, LYPLA1, LYPLA2

Structure (SMILES): O=C(N1CCCCC1c1ccccc1)n1cc(-c2ccc(-c3cccc(CO)c3)cc2)nn1 (centres unmarked) [Compound 9, (4-(3′-(Hydroxymethyl)-[1,1′-biphenyl]-4-yl)-1H-1,2,3-triazol-1-yl)(2-phenylpiperidin-1-yl)methanone]
fold more potent in vitro compared to compound 1 [6]: ~10 fold
Off-targets (1 μM) ([1]; mouse brain SHs): none
Off-targets (10 μM) ([1]; Table 2, mouse brain SHs): FAAH, LYPLA1, LYPLA2
potency and selectivity in cells [7]: < 5 nM
fold more potent in situ compared to compound 1 [7]: ~5 fold
cross-reactivity against the ∼50 other SHs (ABPP-SILAC) [8]: < 50%
liver ABHD6 inhibition at 1 mg kg^-1 [9]: near-complete blockade; also recorded: near-complete inactivation
brain ABHD6 inhibition ([10]; i.p., 4 hr): completely inactivated; also recorded: near-complete inactivation
lowest oral dose with cross-reactivity with FAAH in the brain [11]: 10 mg/kg
inhibition of off-target carboxylesterase-1 (CES1) in vivo [12]: inhibited

Structure (SMILES): O=C(N1CCCCC1c1ccccc1)n1cc(-c2ccc(-c3ccc(CO)cc3)cc2)nn1 (centres unmarked) [Compound 10]
Off-targets (1 μM) ([1]; mouse brain SHs): none
Off-targets (10 μM) ([1]; Table 2, mouse brain SHs): FAAH, LYPLA1, LYPLA2

Now from value to compound, other results behind:

fold more potent in vitro compared to compound 1 [6]: ~10 fold
Off-targets (1 μM) ([1]; mouse brain SHs): none
Off-targets (10 μM) ([1]; Table 2, mouse brain SHs): LYPLA1, LYPLA2
fold more potent in situ compared to compound 1 [7]: ~5 fold
doses giving near-complete blockade of ABHD6 in the liver (i.p.) [9]: 5 to 10 mg/kg
dose to completely block ABHD6 in the brain (i.p.) ([10]; i.p., 4 hr): ~40 mg/kg
inhibition at 20 mg/kg ([10]; ip, read-out: brain ABHD6 inhibition at 20 mg kg^-1): > 70%
dose producing complete blockade of brain ABHD6 (p.o.) ([10]; p.o., PEG300, 4 hr): 40 mg/kg
cross-reactivity with FAAH in brain in vivo ([11]; i.p., 1-40 mg kg^-1, 4 hr): negligible
Structure (SMILES): O=C(c1cccc(-c2ccc(-c3cn(C(=O)N4CCCCC4c4ccccc4)nn3)cc2)c1)N1CCCCC1 (centres unmarked) [Compound 11, (2-Phenylpiperidin-1-yl)(4-(3′-(piperidine-1-carbonyl)-[1,1′-biphenyl]-4-yl)-1H-1,2,3-triazol-1-yl)methanone]
cross-reactivity against the ∼50 other SHs (ABPP-SILAC) [8]: < 50%

Off-targets (1 μM) ([1]; mouse brain SHs): none
Off-targets (10 μM) ([1]; Table 2, mouse brain SHs): LYPLA1, LYPLA2
Structure (SMILES): O=C(c1ccc(-c2ccc(-c3cn(C(=O)N4CCCCC4c4ccccc4)nn3)cc2)cc1)N1CCCCC1 (centres unmarked) [Compound 12]

Off-targets (1 μM) ([1]; mouse brain SHs): none
Off-targets (10 μM) ([1]; Table 2, mouse brain SHs): FAAH, LYPLA1, LYPLA2
Structure (SMILES): NC(=O)c1ccc(-c2ccc(-c3cn(C(=O)N4CCCCC4c4ccccc4)nn3)cc2)cc1 (centres unmarked) [Compound 13]

fold more potent in vitro compared to compound 1 [6]: ~10 fold
Off-targets (1 μM) ([1]; mouse brain SHs): none
Off-targets (10 μM) ([1]; Table 2, mouse brain SHs): FAAH, DAGLβ
potency and selectivity in cells [7]: < 5 nM
fold more potent in situ compared to compound 1 [7]: ~5 fold
brain ABHD6 inhibition ([10]; i.p., 4 hr): negligible inhibition
lowest oral dose with cross-reactivity with FAAH in the brain [11]: 10 mg/kg
Structure (SMILES): O=C(O)c1cccc(-c2ccc(-c3cn(C(=O)N4CCCCC4Cc4ccccc4)nn3)cc2)c1 (centres unmarked) [Compound 20, 4′-(1-(2-Benzylpiperidine-1-carbonyl)-1H-1,2,3-triazol-4-yl)-[1,1′-biphenyl]-3-carboxylic acid]
cross-reactivity against the ∼50 other SHs (ABPP-SILAC) [8]: < 50%
liver ABHD6 inhibition at 1 mg kg^-1 [9]: near-complete blockade; also recorded: near-complete inactivation

Off-targets (1 μM) ([1]; mouse brain SHs): APEH, LYPLA1, and LYPLA2
Off-targets (10 μM) ([1]; Table 2, mouse brain SHs): FAAH, APEH, LYPLA1, LYPLA2
Structure (SMILES): O=C(O)c1cccc(-c2ccc(-c3cn(C(=O)N4CCCCC4c4ccccc4)nn3)cc2)c1 (centres unmarked) [Compound 21]

Off-targets (1 μM) ([1]; mouse brain SHs): none
Off-targets (10 μM) ([1]; Table 2, mouse brain SHs): FAAH
Structure (SMILES): O=C(O)c1cccc(-c2ccc(-c3cn(C(=O)N4CCCCC4CCc4ccccc4)nn3)cc2)c1 (centres unmarked) [Compound 22]

From PMC3987869 (Journal of medicinal chemistry, 2013)
